Source: ChEMBL document CHEMBL1629690, “Development of hexadecyloxypropyl tenofovir (CMX157) for treatment of infection caused by wild-type and nucleoside/nucleotide-resistant HIV” (Antimicrob Agents Chemother, 2010)

system: Human immunodeficiency virus 1; assay: Antiviral activity against HIV1 isolate 057 expressing wild type reverse transcriptase gene by phenosense assay; format: functional, organism-based; details: Human immunodeficiency virus 1, isolate 057
In short: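 In the PhenoSense recombinant virus assay, virus was tested against increasing drug concentrations. EC50 came from the inhibition curve and was compared with a drug-sensitive reference virus.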

Q: For `Cc1cn([C@H]2C=C[C@@H](CO)O2)c(=O)[nH]c1=O` [STAVUDINE], which EC50 is on record?
A: The EC50 was 0.48 µM.

system: Human immunodeficiency virus 1; assay: Antiviral activity against HIV1 isolate 060 harboring reverse transcriptase M41L/D67N/K70R/L210W/T215Y/K219E mutant gene by phenosense assay; format: functional, organism-based; details: Human immunodeficiency virus 1, isolate 060
In short: (§1)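 Recombinant-virus PhenoSense HIV assay run on a panel of 30 NRTI-resistant HIV-1 mutants and two wild-type viruses. Each virus is tested across increasing drug concentrations to give an inhibition curve and EC50. Fold change is the test recombinant EC50 divided by the EC50 of the drug-sensitive wild-type reference virus.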

Q: For `Cc1cn([C@H]2C=C[C@@H](CO)O2)c(=O)[nH]c1=O` [STAVUDINE], which EC50 is on record?
A: The EC50 was 2.8 µM.

system: Human immunodeficiency virus 1; assay: Antiviral activity against HIV1 isolate 063 harboring reverse transcriptase M41L/D67N/K70R/M184V/L210W/T215Y/K219E mutant gene by phenosense assay; format: functional, organism-based; details: Human immunodeficiency virus 1, isolate 063; in short: as §1

Q: With `Cc1cn([C@H]2C=C[C@@H](CO)O2)c(=O)[nH]c1=O` [STAVUDINE] as the compound, how does the EC50 read?
A: Its EC50 is 1.4 µM.

system: Human immunodeficiency virus 1; assay: Antiviral activity against HIV1 isolate 067 harboring reverse transcriptase A62V/D67G/T69SVG/V75I/T215I mutant gene by phenosense assay; format: functional, organism-based; details: Human immunodeficiency virus 1, isolate 067; in short: as §1

Q: How did the EC50 turn out when `Cc1cn([C@H]2C=C[C@@H](CO)O2)c(=O)[nH]c1=O` [STAVUDINE] was run?
A: Its EC50 is 6.4 µM.

system: Human immunodeficiency virus 1; assay: Antiviral activity against HIV1 isolate 069 harboring reverse transcriptase D67E/T69SSG/V75M/M184V/L210W/T215Y mutant gene by phenosense assay; format: functional, organism-based; details: Human immunodeficiency virus 1, isolate 069; in short: as §1

Q: How did the EC50 turn out when `Cc1cn([C@H]2C=C[C@@H](CO)O2)c(=O)[nH]c1=O` [STAVUDINE] was run?
A: The EC50 was 6.8 µM.

system: Human immunodeficiency virus 1; assay: Antiviral activity against HIV1 isolate 071 harboring reverse transcriptase 65R/S68N/184V mutant gene by phenosense assay; format: functional, organism-based; details: Human immunodeficiency virus 1, isolate 071; in short: as §1

Q: Which EC50 does the source give for `Cc1cn([C@H]2C=C[C@@H](CO)O2)c(=O)[nH]c1=O` [STAVUDINE] here?
A: Its EC50 is 0.59 µM.

system: Human immunodeficiency virus 1; assay: Antiviral activity against HIV1 isolate 153 harboring reverse transcriptase L74V mutant gene by phenosense assay; format: functional, organism-based; details: Human immunodeficiency virus 1, isolate 153; in short: as §1

Q: With `Cc1cn([C@H]2C=C[C@@H](CO)O2)c(=O)[nH]c1=O` [STAVUDINE] as the compound, how does the EC50 read?
A: Its EC50 is 0.6 µM.

system: Human immunodeficiency virus 1; assay: Antiviral activity against HIV1 isolate 157 harboring reverse transcriptase L74V/M184V mutant gene by phenosense assay; format: functional, organism-based; details: Human immunodeficiency virus 1, isolate 157; in short: as §1

Q: For `Cc1cn([C@H]2C=C[C@@H](CO)O2)c(=O)[nH]c1=O` [STAVUDINE], which EC50 is on record?
A: The EC50 was 0.42 µM.

system: Human immunodeficiency virus 1; assay: Antiviral activity against HIV1 isolate 162 harboring reverse transcriptase A62V/V75I/F77L/Y115F/F116Y/Q151M/M184V mutant gene by phenosense assay; format: functional, organism-based; details: Human immunodeficiency virus 1, isolate 162; in short: as §1

Q: Which EC50 does the source give for `Cc1cn([C@H]2C=C[C@@H](CO)O2)c(=O)[nH]c1=O` [STAVUDINE] here?
A: The EC50 was 4.2 µM.

system: Human immunodeficiency virus 1; assay: Antiviral activity against HIV1 isolate 180 harboring reverse transcriptase K65R mutant gene obtained as site-directed mutant of NL4-3 by phenosense assay; format: functional, organism-based; details: Human immunodeficiency virus 1, isolate 180; in short: as §1

Q: Which EC50 does the source give for `Cc1cn([C@H]2C=C[C@@H](CO)O2)c(=O)[nH]c1=O` [STAVUDINE] here?
A: Its EC50 is 0.83 µM.

system: Human immunodeficiency virus 1; assay: Antiviral activity against HIV1 isolate 188 harboring reverse transcriptase T215Y/M184V mutant gene by phenosense assay; format: functional, organism-based; details: Human immunodeficiency virus 1, isolate 188; in short: as §1

Q: How did the EC50 turn out when `Cc1cn([C@H]2C=C[C@@H](CO)O2)c(=O)[nH]c1=O` [STAVUDINE] was run?
A: The EC50 was 0.65 µM.

system: Human immunodeficiency virus 1; assay: Antiviral activity against HIV1 isolate 200 harboring reverse transcriptase M41L/L210W/T215Y mutant gene by phenosense assay; format: functional, organism-based; details: Human immunodeficiency virus 1, isolate 200; in short: as §1

Q: For `Cc1cn([C@H]2C=C[C@@H](CO)O2)c(=O)[nH]c1=O` [STAVUDINE], which EC50 is on record?
A: Its EC50 is 1.2 µM.

system: Human immunodeficiency virus 1; assay: Antiviral activity against HIV1 isolate 201 harboring reverse transcriptase M41L/L210W/T215Y mutant gene by phenosense assay; format: functional, organism-based; details: Human immunodeficiency virus 1, isolate 201; in short: as §1

Q: Which EC50 does the source give for `Cc1cn([C@H]2C=C[C@@H](CO)O2)c(=O)[nH]c1=O` [STAVUDINE] here?
A: The EC50 was 1.1 µM.

system: Human immunodeficiency virus 1; assay: Antiviral activity against HIV1 isolate 203 harboring reverse transcriptase M41L/L210W/T215Y/M184V mutant gene by phenosense assay; format: functional, organism-based; details: Human immunodeficiency virus 1, isolate 203
In short: (§2)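 PhenoSense HIV recombinant virus assay: patient-derived HIV-1 with major NRTI resistance mutations tested against increasing drug concentrations to give inhibition curves. EC50 is the concentration giving 50% inhibition. Fold change is the test recombinant EC50 divided by the EC50 of a drug-sensitive wild-type reference virus. Panel of 30 NRTI-resistant isolates plus two wild-type viruses.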

Q: How did the EC50 turn out when `Cc1cn([C@H]2C=C[C@@H](CO)O2)c(=O)[nH]c1=O` [STAVUDINE] was run?
A: The EC50 was 0.88 µM.

system: Human immunodeficiency virus 1; assay: Antiviral activity against HIV1 isolate 211 harboring reverse transcriptase D67N/K70R/T215F/K219E/M184V mutant gene by phenosense assay; format: functional, organism-based; details: Human immunodeficiency virus 1, isolate 211; in short: as §2

Q: Which EC50 does the source give for `Cc1cn([C@H]2C=C[C@@H](CO)O2)c(=O)[nH]c1=O` [STAVUDINE] here?
A: The EC50 was 0.79 µM.

system: Human immunodeficiency virus 1; assay: Antiviral activity against HIV1 isolate 212 harboring reverse transcriptase L210W/T215Y mutant gene by phenosense assay; format: functional, organism-based; details: Human immunodeficiency virus 1, isolate 212; in short: as §2

Q: `Cc1cn([C@H]2C=C[C@@H](CO)O2)c(=O)[nH]c1=O` [STAVUDINE] was tested. Which EC50 did it give?
A: Its EC50 is 0.94 µM.

system: Human immunodeficiency virus 1; assay: Antiviral activity against HIV1 isolate 215 harboring reverse transcriptase D67N/K70E mutant gene by phenosense assay; format: functional, organism-based; details: Human immunodeficiency virus 1, isolate 215; in short: as §2

Q: How did the EC50 turn out when `Cc1cn([C@H]2C=C[C@@H](CO)O2)c(=O)[nH]c1=O` [STAVUDINE] was run?
A: The EC50 was 0.56 µM.
